According to ChEMBL document CHEMBL5136984, “Synthesis and antiproliferative activity of 6BrCaQ-TPP conjugates for targeting the mitochondrial heat shock protein TRAP1” (Eur J Med Chem, 2022):
Active and inactive are the calls of the source. The calls are words filed in the database; no cut-off is given here.

What was measured:
MDA-MB-231 [1] = experiment: Cytotoxicity against human MDA-MB-231 cells assessed as cell growth inhibition incubated for 72 hrs by Celltiter Glo assay; type: functional, cell-based; details: for IC50: MDA-MB-231, 72 h; for GI50: MDA-MB-231, time 72 hrs
Procedure, shortened: (§1)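 MDA-MB-231 cells exposed for 72 h; survival quantified by CellTiter Glo luminescence. GI50 = 50% growth inhibition; TGI = concentration at which final cell number equals the starting number; LC50 and IC50 also derived from the same curves.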

MDA-MB-231 [2] = experiment: Cytotoxicity against human MDA-MB-231 cells assessed as induction of cell death incubated for 72 hrs by Celltiter Glo assay; type: functional; details: read-out: LC50 (the source's name)
Procedure, shortened: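 MDA-MB-231 cells were exposed to compounds for 72 h, and survival was quantified by CellTiter-Glo luminescence. From the curves, GI50 (50% growth inhibition), TGI (cell number equal to that at start), LC50 (end cell number 50% of start) and IC50 (50% inhibition of cell activity) were derived.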

MDA-MB-231 [3] = experiment: Cytotoxicity against human MDA-MB-231 cells assessed as concentration required for complete tumor growth inhibition incubated for 72 hrs by Celltiter Glo assay; type: functional; procedure, shortened: as §1
HT-29 [4] = experiment: Induction of mitochondrial membrane potential depolarization in human HT-29 cells assessed as reduction in fluorescence intensity at 0.1 to 1 uM measured after 2 to 6 hrs by TMRE staining based analysis relative to control; type: functional; design: scale not given: the % may be the effect or the level left; details: dose 0.1-1 µM, time 2-6 hrs
Procedure, shortened: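 HT-29 cells (2,500/well) seeded the day before, exposed 2, 3 or 6 h at 0.1, 0.5 and 1 µM. CCCP 50 µM for 20 min served as depolarization control. TMRE added at 200 nM final for 20 min at 37 °C, fluorescence read by microplate, relative to untreated cells. 3–8 replicate wells per condition.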

HCT-116 [5] = experiment: Cytotoxicity against human HCT-116 cells assessed as induction of cell death incubated for 72 hrs by MTT assay; type: functional; details: read-out: LC50 (the source's name)
Procedure, shortened: (§2)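 Cells were seeded at 2,500 per well and treated 24 h later for 72 h, with 4 replicates per condition and at least three independent experiments. MTT (5 mg/mL solution) was added for 2 h, then the medium was replaced by DMSO. Absorbance at 570 nm was blank-corrected using cell-free wells containing compound, and untreated cells were set as 100% metabolic activity.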

K562 = experiment: Cytotoxicity against human K562 cells assessed as induction of cell death incubated for 72 hrs by MTT assay; type: functional; details: read-out: LC50 (the source's name); procedure, shortened: as §2
MDA-MB-231 [6] = experiment: Cytotoxicity against human MDA-MB-231 cells assessed as induction of cell death incubated for 72 hrs by MTT assay; type: functional; details: read-out: LC50 (the source's name); procedure, shortened: as §2
PC-3 = experiment: Cytotoxicity against human PC-3 cells assessed as induction of cell death incubated for 72 hrs by MTS assay; type: functional; details: read-out: LC50 (the source's name)
HT-29 [7] = experiment: Cytotoxicity against human HT-29 cells assessed as inhibition of cell growth incubated for 72 hrs by MTT assay; type: functional, cell-based; details: HT-29, 72 h
Procedure, shortened: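 HT-29 cells (McCoy medium, 10% FBS, 2 mM glutamine) seeded at 2,500/well, treated 24 h later for 72 h. MTT (5 mg/mL solution) 2 h, formazan dissolved in DMSO, A570 corrected for cell-free blanks with compound. Untreated wells set as 100%. Quadruplicates, at least three independent experiments.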

HT-29 [8] = experiment: Cytotoxicity against human HT-29 cells assessed as dead cells at 0.1 to 2 uM incubated for 72 hrs by trypan blue staining based optical microscopic analysis relative to control; type: functional; details: dose 0.1-2 µM
Procedure, shortened: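 HT-29 cells were grown in McCoy medium with 10% FBS and 2 mM L-glutamine at 37 °C under 5% CO2, seeded at 30,000 per well and treated 24 h later for 72 h. Cells were PBS-washed, trypsinized, mixed 1:1 with trypan blue, and viable and dead cells were counted by light microscopy. Each condition was run three times.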

HT-29 [9] = experiment: Cytotoxicity against human HT-29 cells assessed as reduction in viable cells incubated for 72 hrs by trypan blue staining based optical microscopic analysis relative to control; type: functional, cell-based; details: HT-29, 72 h
Procedure, shortened: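 HT-29 cells seeded at 30,000/well, treated 24 h later for 72 h. Cells washed with PBS, trypsinized, resuspended in medium and mixed 1:1 with trypan blue. Viable and dead cells counted by optical microscopy on a counting slide. Each condition analysed 3 times.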

HT-29 [10] = experiment: Cytotoxicity against human HT-29 cells assessed as cell mortality at 0.1 to 1 uM incubated for 2 to 6 hrs by MTT assay; type: toxicity, cell-based; details: ht-29, 1 µM, dose lower 0.1 µM, time lower 2 hrs, dose upper 1 µM, time upper 6 hrs
HCT-116 [11] = experiment: Cytotoxicity against human HCT-116 cells assessed as cell viability at 1 uM incubated for 72 hrs by MTT assay relative to control; type: functional; details: read-out: Activity
Procedure, shortened: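 MTT read-out after 72 h exposure; 2,500 cells/well seeded and treated 24 h later. MTT solution (5 mg/mL) added for 2 h, medium replaced by DMSO, absorbance at 570 nm corrected for cell-free blanks with compound. Untreated cells taken as 100% metabolic activity. Quadruplicate wells, experiment repeated at least three times.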

HT-29 [12] = experiment: Downregulation of SDHA protein expression in human HT-29 cells incubated for 24 hrs by Western blot analysis; type: functional, cell-based; details: dose 0.1-1 µM, DDE = dose-dependent effect
Procedure, shortened: (§3)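 HT-29 cells exposed 24 h at 0.1, 0.5 and 1 µM; RIPA lysates, 30 µg protein on 4–15% stain-free SDS-PAGE, PVDF transfer. Anti-SDH-A (mouse, 1:500) or anti-SDH-B (rabbit, 1:250) overnight at 4 °C, HRP secondary, ECL. Densitometry normalized to stain-free total protein; duplicate blots.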

HT-29 [13] = experiment: Downregulation of SDHB protein expression in human HT-29 cells incubated for 24 hrs by Western blot analysis; type: functional, cell-based; details: dose 0.1-1 µM, DDE = dose-dependent effect; procedure, shortened: as §3
HT-29 [14] = experiment: Downregulation of HSP27 protein expression in human HT-29 cells at 0.1 to 0.5 uM incubated for 24 hrs by Western blot analysis; type: functional, cell-based; details: dose 0.1-0.5 µM
Procedure, shortened: (§4)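 HT-29 cells treated 24 h, lysed in RIPA with protease inhibitors 30 min on ice. 30 µg protein denatured at 95 °C with β-mercaptoethanol, run on 4–15% stain-free gels, transferred to PVDF. Blocked in 5% milk/TBS-Tween, primary antibody overnight at 4 °C, HRP secondary 1 h, ECL detection. Signals normalized to stain-free total protein. Blots in duplicate.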

HT-29 [15] = experiment: Downregulation of HSP70 protein expression in human HT-29 cells at 0.1 to 0.5 uM incubated for 24 hrs by Western blot analysis; type: functional, cell-based; details: dose 0.1-0.5 µM; procedure, shortened: as §4
[16] = target: T1, Heat shock factor protein 1 (Homo sapiens) (UniProt Q00613); experiment: Induction of HSF-1 degradation in human HT-29 cells at 0.5 uM incubated for 24 hrs by Western blot analysis; type: cell-based; procedure, shortened: as §4
T1 sequence (whole entry): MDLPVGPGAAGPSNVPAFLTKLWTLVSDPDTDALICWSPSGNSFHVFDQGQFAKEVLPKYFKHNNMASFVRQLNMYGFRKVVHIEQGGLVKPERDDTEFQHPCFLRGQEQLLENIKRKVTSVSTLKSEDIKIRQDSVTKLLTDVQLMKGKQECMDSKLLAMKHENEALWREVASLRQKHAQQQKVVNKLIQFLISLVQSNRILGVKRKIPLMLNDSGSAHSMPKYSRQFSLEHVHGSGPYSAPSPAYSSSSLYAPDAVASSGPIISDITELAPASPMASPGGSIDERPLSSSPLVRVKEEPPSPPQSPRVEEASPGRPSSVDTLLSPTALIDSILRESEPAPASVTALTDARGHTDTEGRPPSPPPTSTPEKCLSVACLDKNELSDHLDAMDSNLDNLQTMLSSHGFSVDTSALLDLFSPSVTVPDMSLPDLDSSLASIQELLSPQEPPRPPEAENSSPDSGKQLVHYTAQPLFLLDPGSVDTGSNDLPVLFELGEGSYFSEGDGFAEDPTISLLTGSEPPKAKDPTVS

[17] = Drug localization in vesicle of human A549 cells at 2 uM measured after 4 hrs by MitoTracker Deep Red based confocal microscopic analysis; details: a549, 4 h

SMILES	IC50 (MDA-MB-231 [1])	GI50 (MDA-MB-231 [1])	CC50 (MDA-MB-231 [2])	EC (MDA-MB-231 [3])	other results
Cn1c(=O)c(NC(=O)c2ccc(OCCCCC[P+](c3ccccc3)(c3ccccc3)c3ccccc3)cc2)cc2cc(Br)ccc21.[Br-]	87 nM	83 nM	100 nM	0.093 µM	
Cn1c(=O)c(NC(=O)c2ccc(OCCCCCCCCCCBr)cc2)cc2cc(Br)ccc21	7000 nM				
Cn1c(=O)c(NC(=O)c2ccc(OCCC[P+](c3ccccc3)(c3ccccc3)c3ccccc3)cc2)cc2cc(Br)ccc21.[Br-]		60 nM	380 nM	0.16 µM	
Cn1c(=O)c(NC(=O)c2ccc(OCCCC[P+](c3ccccc3)(c3ccccc3)c3ccccc3)cc2)cc2cc(Br)ccc21.[Br-]	82 nM	76 nM	110 nM	0.091 µM	
OCCCCCCCCCC[P+](c1ccccc1)(c1ccccc1)c1ccccc1.[Br-]					Activity (HT-29 [4]): <=35%
Cn1c(=O)c(NC(=O)c2ccc(O)cc2)cc2cc(Br)ccc21	7150 nM	5790 nM	17600 nM	10.97 µM	
Cn1c(=O)c(NC(=O)c2ccc(OCCCCCCCCCCCC[P+](c3ccccc3)(c3ccccc3)c3ccccc3)cc2)cc2cc(Br)ccc21.[Br-]		11000 nM	17900 nM	15.2 µM	
Cn1c(=O)c(NC(=O)c2ccc(OCCCCCCC[P+](c3ccccc3)(c3ccccc3)c3ccccc3)cc2)cc2cc(Br)ccc21.[Br-]	82 nM	65 nM	490 nM	0.18 µM	
Cn1c(=O)c(NC(=O)c2ccc(OCCCCCCCCCC[P+](c3ccccc3)(c3ccccc3)c3ccccc3)cc2)cc2ccccc21.[Br-]	49 nM	26 nM	310 nM	0.092 µM	
Cn1c(=O)c(NC(=O)c2ccc(OCCCCCCCCCC[P+](c3ccccc3)(c3ccccc3)c3ccccc3)cc2)cc2cc(Br)ccc21.[Br-]	8 nM	8 nM	180 nM	0.037 µM	CC50 (HCT-116 [5]): 36 nM; CC50 (K562): 107 nM; CC50 (MDA-MB-231 [6]): 180 nM; Activity (HT-29 [4]): <=68%; CC50 (PC-3): 300 nM; IC50 (HT-29 [7]): < 100 nM; Activity (HT-29 [8]): <10%; IC50 (HT-29 [9]): < 100 nM; Activity (HT-29 [10]): Non-Toxic; viability at 1 µM (HCT-116 [11]): 11%; Activity (HT-29 [12]): Dde; Activity (HT-29 [13]): Dde; Activity (HT-29 [14]): Active; Activity (HT-29 [15]): Active; Activity [16]: Active
COc1ccc(C(=O)Nc2cc3cc(Br)ccc3n(C)c2=O)cc1		60 nM	380 nM	0.16 µM	CC50 (HCT-116 [5]): 7000 nM; CC50 (K562): 48000 nM; CC50 (MDA-MB-231 [6]): 2000 nM; Activity (HT-29 [4]): -30%; CC50 (PC-3): 10000 nM; IC50 (HT-29 [7]): > 20000 nM
Cn1c(=O)c(NC(=O)c2ccc(OCCCCCCCCCCOc3ccc(N(c4ccc(/C=C/c5cc[n+](C)cc5)cc4)c4ccc(/C=C/c5cc[n+](C)cc5)cc4)cc3)cc2)cc2cc(Br)ccc21.[I-].[I-]					viability at 1 µM (HCT-116 [11]): 95%; Drug uptake [17]: Active
